Laboratory results taken from ChEMBL document CHEMBL4477266, “Discovery of N-(benzyloxy)-1,3-diphenyl-1H-pyrazole-4-carboxamide derivatives as potential antiproliferative agents by inhibiting MEK” (Bioorg Med Chem, 2016).

Columns and labels:
[1] = Antiproliferative activity against human 293T cells after 48 hrs in presence of 10% FBS by MTT method; format: cell-based; details: 293T (HEK-293T) cells
In short: (§1)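 Cells were grown to log phase in DMEM with 10% fetal bovine serum at 37 °C under humidified 5% CO₂. They were seeded at 10⁵ cells/well and left 24 h to reattach. Compounds were added at increasing concentrations with 10% FBS for 48 h. Values are the mean of three independent experiments, each run in triplicate.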

[2] = tested on: MCF7; experiment: Antiproliferative activity against human MCF7 cells after 48 hrs in presence of 10% FBS by MTT method; format: functional; details: MCF7, 48 h; in short: as §1
[3] = tested on: A549; experiment: Antiproliferative activity against human A549 cells after 48 hrs in presence of 10% FBS by MTT method; format: functional; details: A549, 48 h; in short: as §1
[4] = tested on: HeLa; experiment: Antiproliferative activity against human HeLa cells after 48 hrs in presence of 10% FBS by MTT method; format: functional; in short: as §1
[5] = molecular target: T1, Dual specificity mitogen-activated protein kinase kinase 1 (Homo sapiens, UniProt Q02750); experiment: Inhibition of recombinant full length human N-terminal GST-tagged C-terminal His6-tagged MEK1 expressed in Escherichia coli using myelin basic protein as substrate in presence of activated BRAF and ERK2 by ELISA
Target sequence in this assay (Q02750 whole entry): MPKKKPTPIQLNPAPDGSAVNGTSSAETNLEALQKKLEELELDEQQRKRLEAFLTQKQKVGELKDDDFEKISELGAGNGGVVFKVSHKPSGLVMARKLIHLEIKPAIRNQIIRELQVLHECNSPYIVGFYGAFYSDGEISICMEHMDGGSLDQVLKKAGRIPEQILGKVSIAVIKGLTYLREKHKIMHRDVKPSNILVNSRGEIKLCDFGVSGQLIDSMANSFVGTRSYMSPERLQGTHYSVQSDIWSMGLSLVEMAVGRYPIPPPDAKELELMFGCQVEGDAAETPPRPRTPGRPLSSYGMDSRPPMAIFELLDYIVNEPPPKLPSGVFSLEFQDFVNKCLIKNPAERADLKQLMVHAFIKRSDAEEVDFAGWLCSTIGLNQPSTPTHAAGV

[6] = molecular target: T1, Dual specificity mitogen-activated protein kinase kinase 1; experiment: Inhibition of MEK1 in […] human A549 cells assessed as reduction in ERK1/2 phosphorylation by ELISA; format: cell-based
Target sequence in this assay (Q02750 whole entry, looked up, change not shown): as the sequence (Q02750 whole entry) above

[7] = molecular target: Epidermal growth factor receptor (Homo sapiens, UniProt P00533); experiment: Inhibition of EGFR (unknown origin)
[8] = molecular target: T2, Aurora kinase A (Homo sapiens, UniProt O14965); experiment: Inhibition of Aurora A (unknown origin)
T2 sequence (O14965 whole entry): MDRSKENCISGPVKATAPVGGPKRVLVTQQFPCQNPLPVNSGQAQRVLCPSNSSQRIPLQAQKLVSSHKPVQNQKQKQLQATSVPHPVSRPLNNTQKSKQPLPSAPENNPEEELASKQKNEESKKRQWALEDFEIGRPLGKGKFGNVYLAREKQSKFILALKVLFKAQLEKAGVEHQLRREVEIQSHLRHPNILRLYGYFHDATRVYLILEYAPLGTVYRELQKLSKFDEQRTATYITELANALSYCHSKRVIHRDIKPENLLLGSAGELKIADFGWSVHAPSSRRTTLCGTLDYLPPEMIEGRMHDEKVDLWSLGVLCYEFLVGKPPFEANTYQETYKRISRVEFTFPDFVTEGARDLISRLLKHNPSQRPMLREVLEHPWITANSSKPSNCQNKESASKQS

[9] = molecular target: Vascular endothelial growth factor receptor 2 (Homo sapiens, UniProt P35968); experiment: Inhibition of VEGFR2 (unknown origin)
[10] = molecular target: Receptor tyrosine-protein kinase erbB-2 (Homo sapiens, UniProt P04626); experiment: Inhibition of HER2 (unknown origin)
[11] = molecular target: Focal adhesion kinase 1 (Homo sapiens, UniProt Q05397); experiment: Inhibition of FAK in human MCF7 cells; format: cell-based
Chain of Focal adhesion kinase 1 (Q05397 whole entry): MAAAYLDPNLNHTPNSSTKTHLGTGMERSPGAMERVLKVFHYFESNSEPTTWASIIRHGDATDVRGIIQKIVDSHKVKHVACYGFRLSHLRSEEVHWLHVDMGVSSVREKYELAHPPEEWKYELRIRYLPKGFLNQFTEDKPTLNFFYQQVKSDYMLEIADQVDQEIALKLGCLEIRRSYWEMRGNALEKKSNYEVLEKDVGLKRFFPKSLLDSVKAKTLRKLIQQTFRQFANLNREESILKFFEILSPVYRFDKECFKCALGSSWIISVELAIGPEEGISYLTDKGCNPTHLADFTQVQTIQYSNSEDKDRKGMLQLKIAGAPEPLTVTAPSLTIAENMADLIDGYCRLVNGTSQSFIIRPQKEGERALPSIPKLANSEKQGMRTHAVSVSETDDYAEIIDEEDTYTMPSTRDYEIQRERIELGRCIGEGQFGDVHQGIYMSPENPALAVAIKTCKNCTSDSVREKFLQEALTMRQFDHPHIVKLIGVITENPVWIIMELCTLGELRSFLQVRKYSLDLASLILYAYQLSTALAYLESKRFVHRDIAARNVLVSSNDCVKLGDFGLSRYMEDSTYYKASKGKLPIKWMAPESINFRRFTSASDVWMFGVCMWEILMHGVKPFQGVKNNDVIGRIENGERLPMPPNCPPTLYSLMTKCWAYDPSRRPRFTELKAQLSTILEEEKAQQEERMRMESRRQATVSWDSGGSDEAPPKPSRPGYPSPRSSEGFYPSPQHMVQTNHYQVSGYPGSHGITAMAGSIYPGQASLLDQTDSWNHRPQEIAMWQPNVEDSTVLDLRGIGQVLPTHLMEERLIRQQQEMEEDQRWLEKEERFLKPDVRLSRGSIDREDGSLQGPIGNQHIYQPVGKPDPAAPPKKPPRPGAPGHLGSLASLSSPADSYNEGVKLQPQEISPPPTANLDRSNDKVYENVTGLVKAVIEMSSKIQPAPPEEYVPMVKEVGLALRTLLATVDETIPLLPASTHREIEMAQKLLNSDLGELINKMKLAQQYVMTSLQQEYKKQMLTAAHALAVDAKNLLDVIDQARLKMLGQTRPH

Chain of Epidermal growth factor receptor (P00533 whole entry): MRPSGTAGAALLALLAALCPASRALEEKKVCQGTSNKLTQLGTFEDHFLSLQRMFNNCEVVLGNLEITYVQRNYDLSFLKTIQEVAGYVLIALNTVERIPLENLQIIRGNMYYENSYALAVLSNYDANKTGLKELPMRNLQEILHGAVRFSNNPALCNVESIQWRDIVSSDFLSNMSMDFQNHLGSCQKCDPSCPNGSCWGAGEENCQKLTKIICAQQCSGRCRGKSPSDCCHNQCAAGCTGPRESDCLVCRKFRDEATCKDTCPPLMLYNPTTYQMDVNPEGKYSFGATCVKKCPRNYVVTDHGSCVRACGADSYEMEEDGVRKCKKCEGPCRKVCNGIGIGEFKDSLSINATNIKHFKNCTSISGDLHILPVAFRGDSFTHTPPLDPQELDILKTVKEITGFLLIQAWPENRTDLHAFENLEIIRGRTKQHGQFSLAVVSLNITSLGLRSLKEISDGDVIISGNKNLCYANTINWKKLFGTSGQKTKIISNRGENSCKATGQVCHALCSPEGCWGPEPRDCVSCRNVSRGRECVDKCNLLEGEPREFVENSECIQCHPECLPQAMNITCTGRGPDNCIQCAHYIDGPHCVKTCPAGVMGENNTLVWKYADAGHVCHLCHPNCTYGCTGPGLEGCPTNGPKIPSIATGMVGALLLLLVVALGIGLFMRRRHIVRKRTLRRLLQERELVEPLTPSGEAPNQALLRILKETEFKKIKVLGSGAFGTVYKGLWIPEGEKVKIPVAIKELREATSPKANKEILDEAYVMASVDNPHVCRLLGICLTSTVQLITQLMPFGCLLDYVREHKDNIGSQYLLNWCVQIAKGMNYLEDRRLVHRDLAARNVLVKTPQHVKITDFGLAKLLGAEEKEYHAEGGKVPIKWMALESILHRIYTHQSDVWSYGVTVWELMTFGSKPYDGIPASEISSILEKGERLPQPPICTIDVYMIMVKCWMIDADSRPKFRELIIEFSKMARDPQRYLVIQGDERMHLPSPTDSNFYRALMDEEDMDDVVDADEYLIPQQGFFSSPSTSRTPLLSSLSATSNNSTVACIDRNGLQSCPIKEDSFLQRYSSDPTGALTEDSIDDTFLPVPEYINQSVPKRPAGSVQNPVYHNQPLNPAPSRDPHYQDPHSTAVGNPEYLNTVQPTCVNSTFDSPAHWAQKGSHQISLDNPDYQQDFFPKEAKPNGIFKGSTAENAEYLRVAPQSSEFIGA
Chain of Receptor tyrosine-protein kinase erbB-2 (P04626 whole entry): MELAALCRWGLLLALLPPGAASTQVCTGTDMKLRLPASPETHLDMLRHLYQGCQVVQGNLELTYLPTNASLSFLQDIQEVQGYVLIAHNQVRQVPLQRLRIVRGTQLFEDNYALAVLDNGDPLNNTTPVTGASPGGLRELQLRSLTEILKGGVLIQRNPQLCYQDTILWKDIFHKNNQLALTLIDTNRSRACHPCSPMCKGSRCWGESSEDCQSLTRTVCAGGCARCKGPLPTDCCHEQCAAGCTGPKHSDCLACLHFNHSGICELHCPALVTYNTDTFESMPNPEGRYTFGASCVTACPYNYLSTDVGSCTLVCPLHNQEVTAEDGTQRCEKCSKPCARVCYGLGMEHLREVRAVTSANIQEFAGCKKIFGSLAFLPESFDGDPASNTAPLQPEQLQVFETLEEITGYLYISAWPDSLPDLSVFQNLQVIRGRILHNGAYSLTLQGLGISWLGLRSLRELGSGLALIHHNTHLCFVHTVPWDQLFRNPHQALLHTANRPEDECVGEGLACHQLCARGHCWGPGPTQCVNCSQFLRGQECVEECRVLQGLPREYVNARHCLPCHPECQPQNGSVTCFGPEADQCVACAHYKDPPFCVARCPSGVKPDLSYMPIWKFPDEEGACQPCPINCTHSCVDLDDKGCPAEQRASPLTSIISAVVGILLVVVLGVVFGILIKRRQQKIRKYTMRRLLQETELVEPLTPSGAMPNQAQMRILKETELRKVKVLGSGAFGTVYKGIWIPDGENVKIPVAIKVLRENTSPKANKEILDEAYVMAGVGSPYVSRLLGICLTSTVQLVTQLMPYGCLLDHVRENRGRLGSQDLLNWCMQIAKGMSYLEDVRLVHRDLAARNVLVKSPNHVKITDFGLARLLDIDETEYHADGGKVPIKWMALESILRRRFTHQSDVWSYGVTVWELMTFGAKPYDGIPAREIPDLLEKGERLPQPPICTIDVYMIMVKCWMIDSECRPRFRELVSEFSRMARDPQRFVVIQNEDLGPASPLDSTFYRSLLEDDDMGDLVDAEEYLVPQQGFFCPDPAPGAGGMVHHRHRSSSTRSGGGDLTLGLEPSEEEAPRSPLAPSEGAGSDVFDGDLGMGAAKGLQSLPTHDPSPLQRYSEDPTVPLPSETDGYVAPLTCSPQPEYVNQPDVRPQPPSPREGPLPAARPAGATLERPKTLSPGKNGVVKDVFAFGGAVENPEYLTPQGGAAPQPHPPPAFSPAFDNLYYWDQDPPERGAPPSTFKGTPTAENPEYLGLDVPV

| SMILES | GI50 [2] | GI50 [3] | GI50 [4] | IC50 [5] | IC50 [6] | IC50 [7] | IC50 [8] | IC50 [9] | IC50 [10] | IC50 [11] | CC50 at 48 h [1] |
| --- | --- | --- | --- | --- | --- | --- | --- | --- | --- | --- | --- |
| COc1ccc(-n2cc(C(=O)NOCc3ccccc3)c(-c3ccccc3)n2)cc1 | 2.77 µM | 1.94 µM | 2.64 µM |  |  |  |  |  |  |  | 201 µM |
| O=C(NOCc1ccccc1F)c1cn(-c2ccccc2)nc1-c1ccccc1 | 16.1 µM | 5.94 µM | 11.8 µM |  |  |  |  |  |  |  | 75.7 µM |
| O=C(NOCc1ccccc1)c1cn(-c2ccc(F)cc2)nc1-c1ccccc1 | 15.3 µM | 10.4 µM | 6.11 µM |  |  |  |  |  |  |  | 217 µM |
| COc1cc2ncnc(Nc3ccc(F)c(Cl)c3)c2cc1OCCCN1CCOCC1 [GEFITINIB] |  | 2.86 µM |  |  |  |  |  |  |  |  |  |
| Cc1ccc(-n2cc(C(=O)NOCc3ccccc3)c(-c3ccccc3)n2)cc1 | 1.87 µM | 1.14 µM | 6.69 µM |  |  |  |  |  |  |  | 40.8 µM |
| O=C(NOCc1ccccc1Cl)c1cn(-c2ccccc2)nc1-c1ccccc1 | 7.41 µM | 10.3 µM | 17.8 µM |  |  |  |  |  |  |  | 82 µM |
| O=C(NOCc1ccccc1)c1cn(-c2ccccc2)nc1-c1ccccc1 | 13.4 µM | 5 µM | 8.83 µM |  |  |  |  |  |  |  | 122 µM |
| Cc1ccc(-n2cc(C(=O)NOCc3ccccc3F)c(-c3ccccc3)n2)cc1 | 2.11 µM | 0.26 µM | 1.18 µM | 0.091 µM | 0.61 µM | > 25 µM | 8.3 µM | > 25 µM | > 25 µM | 15.6 µM | 20.6 µM |
| COc1ccc(-n2cc(C(=O)NOCc3ccccc3F)c(-c3ccccc3)n2)cc1 | 6 µM | 2.16 µM | 2.9 µM |  |  |  |  |  |  |  | 24.6 µM |
| O=C(NOCc1ccccc1F)c1cn(-c2ccc(F)cc2)nc1-c1ccccc1 | 12 µM | 17.5 µM | 10.3 µM |  |  |  |  |  |  |  | 147 µM |

The next lines start with results.

| GI50 [2] | GI50 [3] | GI50 [4] | IC50 [5] | IC50 [6] | IC50 [7] | IC50 [8] | IC50 [9] | IC50 [10] | IC50 [11] | SMILES | CC50 at 48 h [1] |
| --- | --- | --- | --- | --- | --- | --- | --- | --- | --- | --- | --- |
| 3.73 µM | 2.45 µM | 3.48 µM |  |  |  |  |  |  |  | COc1ccc(-n2cc(C(=O)NOCc3ccccc3Cl)c(-c3ccccc3)n2)cc1 | 586 µM |
| 2.31 µM | 1.08 µM | 2.04 µM |  |  |  |  |  |  |  | Cc1ccc(-n2cc(C(=O)NOCc3ccc(Cl)cc3Cl)c(-c3ccccc3)n2)cc1 | 39.6 µM |
| 16.2 µM | 13.1 µM | 5.16 µM |  |  |  |  |  |  |  | O=C(NOCc1ccc(Cl)cc1Cl)c1cn(-c2ccc(Cl)cc2)nc1-c1ccccc1 | 46.3 µM |
| 15.1 µM | 12.1 µM | 4.17 µM |  |  |  |  |  |  |  | O=C(NOCc1ccccc1F)c1cn(-c2ccc(Cl)cc2)nc1-c1ccccc1 | 126 µM |
| 2.57 µM | 3.83 µM | 5.75 µM |  |  |  |  |  |  |  | COc1ccc(-n2cc(C(=O)NOCc3ccc(Cl)cc3Cl)c(-c3ccccc3)n2)cc1 | 545 µM |
| 16.1 µM | 15.5 µM | 8.85 µM |  |  |  |  |  |  |  | O=C(NOCc1ccccc1Cl)c1cn(-c2ccc(Cl)cc2)nc1-c1ccccc1 | 129 µM |
| 11.4 µM | 8.33 µM | 36.4 µM |  |  |  |  |  |  |  | O=C(NOCc1ccccc1Cl)c1cn(-c2ccc(F)cc2)nc1-c1ccccc1 | 44.7 µM |
| 10.8 µM | 13 µM | 8.35 µM |  |  |  |  |  |  |  | O=C(NOCc1ccccc1)c1cn(-c2ccc(Cl)cc2)nc1-c1ccccc1 | 51.9 µM |
| 9.66 µM | 7.35 µM | 5.1 µM |  |  |  |  |  |  |  | O=C(NOCc1ccc(Cl)cc1Cl)c1cn(-c2ccccc2)nc1-c1ccccc1 | 40.2 µM |
| 25.3 µM | 14 µM | 7.35 µM |  |  |  |  |  |  |  | O=C(NOCc1ccc(Cl)cc1Cl)c1cn(-c2ccc(F)cc2)nc1-c1ccccc1 | 45 µM |
| 2.64 µM | 0.38 µM | 4.68 µM |  |  |  |  |  |  |  | Cc1ccc(-n2cc(C(=O)NOCc3ccccc3Cl)c(-c3ccccc3)n2)cc1 | 38.7 µM |
